{"data": "Assay results of several laboratories", "target": "Ephrin type-A receptor 6 (EPHA6, Homo sapiens, UniProt Q9UF33)", "One construct used (Q9UF33 23-1036)": "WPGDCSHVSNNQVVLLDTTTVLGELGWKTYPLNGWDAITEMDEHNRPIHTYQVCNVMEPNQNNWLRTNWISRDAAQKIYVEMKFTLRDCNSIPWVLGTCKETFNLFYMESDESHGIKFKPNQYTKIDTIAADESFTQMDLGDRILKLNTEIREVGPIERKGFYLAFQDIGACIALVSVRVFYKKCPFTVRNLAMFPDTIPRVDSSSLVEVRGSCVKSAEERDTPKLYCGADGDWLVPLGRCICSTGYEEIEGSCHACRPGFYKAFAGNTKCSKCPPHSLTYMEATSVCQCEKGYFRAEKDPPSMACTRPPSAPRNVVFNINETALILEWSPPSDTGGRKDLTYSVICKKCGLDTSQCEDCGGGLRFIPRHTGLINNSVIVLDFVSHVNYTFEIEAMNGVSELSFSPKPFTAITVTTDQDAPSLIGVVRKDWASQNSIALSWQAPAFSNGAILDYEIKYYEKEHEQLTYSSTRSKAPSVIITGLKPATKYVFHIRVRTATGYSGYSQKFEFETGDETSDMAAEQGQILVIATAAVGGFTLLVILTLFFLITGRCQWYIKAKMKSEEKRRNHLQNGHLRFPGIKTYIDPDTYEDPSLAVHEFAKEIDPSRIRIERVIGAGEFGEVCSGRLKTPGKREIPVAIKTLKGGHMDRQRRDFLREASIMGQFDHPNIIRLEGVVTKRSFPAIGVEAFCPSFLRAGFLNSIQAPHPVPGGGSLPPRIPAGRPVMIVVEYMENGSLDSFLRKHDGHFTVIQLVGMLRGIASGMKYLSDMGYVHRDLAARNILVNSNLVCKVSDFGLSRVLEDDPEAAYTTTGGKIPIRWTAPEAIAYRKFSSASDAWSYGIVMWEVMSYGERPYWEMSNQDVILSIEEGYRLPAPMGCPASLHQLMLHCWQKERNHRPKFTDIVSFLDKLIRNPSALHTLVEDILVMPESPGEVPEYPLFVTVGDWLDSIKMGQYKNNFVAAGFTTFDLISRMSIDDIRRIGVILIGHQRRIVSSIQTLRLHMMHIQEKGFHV", "note": "Protocols differ between the studies behind these lines."}
{"Structure (SMILES)": "CN(c1nccc(-c2cnn3ncccc23)n1)C1CC1", "read-out": "binding", "concentration": "1 µM", "remaining binding [%]": 99}
{"Structure (SMILES)": "c1cncc(-c2cccc(Nc3nccc(NC4CCCCC4)n3)c2)c1", "read-out": "binding", "technique": "competition with immobilised ligand", "concentration": "10 µM", "remaining binding [%]": 96}
{"Structure (SMILES)": "O=C(Nc1cccnn1)N1CCC(=Cc2cccc(Oc3ccc(C(F)(F)F)cn3)c2)CC1", "read-out": "cell-free assay", "technique": "competition with immobilised ligand", "concentration": "1 µM", "remaining binding [%]": 78}
{"Structure (SMILES)": "O=C(c1ccc(Nc2ncc(Cl)c(-c3cc4ccccc4s3)n2)cc1)N1CCC(N2CCCC2)CC1", "read-out": "binding", "technique": "competition with immobilised ligand", "concentration": "1 µM", "remaining binding [%]": 69}
{"Structure (SMILES)": "FC(F)(F)Oc1cccc(-c2cnc3ccc(-c4ccncc4)nn23)c1", "read-out": "cell-free assay", "technique": "competition with immobilised ligand", "concentration": "5 µM", "remaining binding [%]": 93}
{"Structure (SMILES)": "COc1ccnn2ncc(-c3ccnc(N(C)C)n3)c12", "read-out": "binding", "concentration": "1 µM", "remaining binding [%]": 67}
{"Structure (SMILES)": "O=C(c1ccc(Nc2nccc(-c3cc4ccccc4s3)n2)cc1)N1CCC(N2CCCC2)CC1", "read-out": "binding", "technique": "competition with immobilised ligand", "concentration": "1 µM", "remaining binding [%]": 99}
{"Structure (SMILES)": "COc1cc(-c2cn(C3CCc4c(F)cccc4N(CC(F)(F)F)C3=O)nn2)ccc1-n1cnc(C)c1 (stereo not drawn)", "read-out": "cell-free assay", "technique": "competition with immobilised ligand", "concentration": "1 µM", "remaining binding [%]": 100}
{"Structure (SMILES)": "O=C(NCC1CCOCC1)c1n[nH]cc1NC(=O)c1c(F)cccc1F", "read-out": "binding", "technique": "competition with immobilised ligand", "concentration": "1 µM", "remaining binding [%]": 100}
{"Structure (SMILES)": "O=C(NCCCN1CCOCC1)c1ccc(Nc2ncc(Cl)c(-c3ccc(Cl)s3)n2)cc1", "read-out": "binding", "technique": "competition with immobilised ligand", "concentration": "1 µM", "remaining binding [%]": 63}
{"Structure (SMILES)": "Cc1cnn2ncc(-c3ccnc(N(C)C)n3)c2c1", "read-out": "binding", "concentration": "1 µM", "remaining binding [%]": 100}
{"Structure (SMILES)": "CO[C@@H](C)c1c(Nc2ccc([C@H](N(C)C(=O)C3CCS(=O)(=O)CC3)C(F)(F)F)cc2)cnc2cc(Cl)nn12", "read-out": "cell-free assay", "technique": "competition with immobilised ligand", "concentration": "1 µM", "remaining binding [%]": 100}
{"Structure (SMILES)": "Nc1ncc2c(n1)-c1c([nH]c3ccc(C#CC4CC4)cc13)CCCC2", "read-out": "binding", "technique": "competition with immobilised ligand", "concentration": "1 µM", "remaining binding [%]": 100}
{"Structure (SMILES)": "CNCc1ccccc1-c1csc([C@@H](C)Nc2nc(C)nc3cc(OC)c(OC)cc23)c1", "read-out": "cell-free assay", "technique": "competition with immobilised ligand", "concentration": "1 µM", "remaining binding [%]": 96}
{"Structure (SMILES)": "CN(C)c1ncc(F)c(-c2cnn3ncccc23)n1", "read-out": "binding", "concentration": "1 µM", "remaining binding [%]": 82}
{"Structure (SMILES)": "COc1cnc(Nc2cccc(S(N)(=O)=O)c2)nc1N1CCN(c2ccccc2)CC1", "read-out": "binding", "technique": "competition with immobilised ligand", "concentration": "1 µM", "remaining binding [%]": 100}
{"Structure (SMILES)": "CCCCN(CCCC)C(=O)CN1C[C@H](c2cc(OC)c3c(c2)OCO3)[C@@H](C(=O)O)[C@@H]1CC(C)(C)CCC", "read-out": "cell-free assay", "technique": "competition with immobilised ligand", "concentration": "1 µM", "remaining binding [%]": 100}
{"Structure (SMILES)": "F[C@@H]1CCN(c2nccc(-c3cnn4ncccc34)n2)C1", "read-out": "binding", "concentration": "1 µM", "remaining binding [%]": 80}
{"Structure (SMILES)": "Cc1nc(Cc2cccc(C(F)(F)F)c2)sc1-c1ccc(C(N)=O)nc1", "read-out": "cell-free assay", "technique": "competition with immobilised ligand", "concentration": "1 µM", "remaining binding [%]": 96}
{"Structure (SMILES)": "C[C@H]1CCN(c2nccc(-c3cnn4ncccc34)n2)C1", "read-out": "binding", "concentration": "1 µM", "remaining binding [%]": 100}
{"Structure (SMILES)": "CNC(=O)[C@@H]1CC[C@@H](n2c(-c3ccc4cnccc4c3)nc3ccc(C(=O)NCc4cccc(C(N)=O)c4)cc32)C1", "read-out": "binding", "technique": "competition with immobilised ligand", "concentration": "1 µM", "remaining binding [%]": 100}
